Assay results as given in ChEMBL document CHEMBL4376883, “Discovery and Optimization of Small Molecules Targeting the Protein-Protein Interaction of Heat Shock Protein 90 (Hsp90) and Cell Division Cycle 37 as Orally Active Inhibitors for the Treatment of Colorectal Cancer” (J Med Chem, 2020).

Tests used:
[1] = Apparent oral clearance in plasma of human HCT116 cells xenografted BALB/c mouse at 80 mg/kg administered as single dose by LC-MS/MS analysis; assay type: ADME, organism-based
Outline: (§1)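 Xenograft mice (n = 6 per group) received a single 80 mg/kg oral dose. Plasma and tumour were sampled over 0–24 h into heparinized tubes and analysed by LC-MS/MS.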

[2] = Stability of the compound in mouse plasma assessed as parent compound remaining at 1 uM measured after 30 mins by LC-MS/MS analysis; assay type: ADME, cell-free; details: read-out: Stability
Outline: (§2)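 Compound diluted from 10 mM DMSO stock to 1 μM in mouse or human plasma and held at 37 °C in a water bath. Reactions were stopped with acetonitrile at 0, 10, 30, 60 and 90 min. Parent compound was quantified by LC-MS/MS as % remaining.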

HCT-116 = test: Effect on HSP90 expression in human HCT116 cells up to 10 uM measured after 24 hrs by Western blot analysis; assay type: cell-based; details: hct-116, 24 h
Outline: (§3)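 HCT116 cells treated with 0, 1, 5 or 10 µM for 24 h, or with 10 µM for 0, 4, 12, 24 or 48 h. Lysates separated by SDS-PAGE and blotted. Membranes blocked in 5% milk, primary antibodies overnight at 4 °C, HRP secondaries, chemiluminescent detection.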

[3] = Stability of the compound in mouse plasma assessed as parent compound remaining at 1 uM measured after 90 mins by LC-MS/MS analysis; assay type: ADME, cell-free; details: read-out: Stability; outline: as §2
[4] = Half life in human liver microsomes at 10 uM preincubated for 5 mins followed by NADPH addition by LC-MS/MS analysis; assay type: ADME, Microsome
Outline: (§4)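 Compound at 10 µM preincubated 5 min at 37 °C with human or mouse liver microsomes (0.5 mg/mL) in 100 mM phosphate, pH 7.4. Reaction started with 1 mM NADPH, stopped with cold acetonitrile, centrifuged and analysed by LC-MS/MS.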

[5] = Distribution coefficient, log D of the compound at pH 7.4 by potentiometric titration method; assay type: physicochemical; details: octanol/water
Outline: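 log D at pH 7.4 measured by potentiometric titration on a Gemini Profiler.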

Glucocorticoid receptor [6] = target: T1, Glucocorticoid receptor (Homo sapiens, UniProt P04150); test: Effect on glucocorticoid receptor in human HCT116 cells up to 10 uM measured after 24 hrs by Western blot analysis; assay type: ADME, cell-based; outline: as §3
T1 sequence (P04150 whole entry): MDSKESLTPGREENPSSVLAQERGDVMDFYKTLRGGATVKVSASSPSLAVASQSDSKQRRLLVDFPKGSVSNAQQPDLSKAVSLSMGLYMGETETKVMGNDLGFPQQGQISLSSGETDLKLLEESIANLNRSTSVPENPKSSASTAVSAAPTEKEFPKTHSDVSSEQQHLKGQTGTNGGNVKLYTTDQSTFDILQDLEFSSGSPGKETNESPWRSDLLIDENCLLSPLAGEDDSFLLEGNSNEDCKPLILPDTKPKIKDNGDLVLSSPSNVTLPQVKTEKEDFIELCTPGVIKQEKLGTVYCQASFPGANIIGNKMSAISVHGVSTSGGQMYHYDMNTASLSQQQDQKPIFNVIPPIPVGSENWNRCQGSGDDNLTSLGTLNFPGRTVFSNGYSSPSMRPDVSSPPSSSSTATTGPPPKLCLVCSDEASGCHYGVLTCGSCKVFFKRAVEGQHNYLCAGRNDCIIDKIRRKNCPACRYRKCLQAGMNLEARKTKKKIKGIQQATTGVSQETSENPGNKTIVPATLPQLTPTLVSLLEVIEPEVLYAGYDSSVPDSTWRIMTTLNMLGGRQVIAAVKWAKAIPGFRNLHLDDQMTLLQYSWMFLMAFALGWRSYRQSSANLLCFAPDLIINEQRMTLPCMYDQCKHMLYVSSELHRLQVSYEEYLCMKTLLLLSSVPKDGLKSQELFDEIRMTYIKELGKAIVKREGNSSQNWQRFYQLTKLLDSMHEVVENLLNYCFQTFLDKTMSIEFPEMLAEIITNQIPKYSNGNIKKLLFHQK

Glucocorticoid receptor [7] = target: T1, Glucocorticoid receptor; test: Effect on glucocorticoid receptor in human HCT116 cells at 10 uM measured up to 48 hrs by Western blot analysis; assay type: ADME, cell-based; outline: as §3
[8] = Clearance in human liver microsomes at 10 uM preincubated for 5 mins followed by NADPH addition by LC-MS/MS analysis; assay type: ADME, Microsome; details: read-out: CLH; outline: as §4
L02 = test: Cytotoxicity against human L02 cells measured after 72 hrs by CCK8 assay; assay type: functional, cell-based; details: L02, 72 h
Outline: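 Cells grown in RPMI 1640 with 10% FBS at 37 °C, 5% CO2; STR-authenticated and mycoplasma-checked. Seeded at 3000-5000 cells/well and left 24 h. Serial compound dilutions added for 72 h, with matched DMSO as control. Viability read by CCK8 kit using the standard protocol. IC50 values derived from at least three parallel experiments.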

[9] = Apparent oral clearance in tumor of human HCT116 cells xenografted BALB/c mouse at 80 mg/kg administered as single dose by LC-MS/MS analysis; assay type: ADME, organism-based, Neoplasm; outline: as §1
[10] = Half life in tumor of human HCT116 cells xenografted BALB/c mouse at 80 mg/kg, po administered as single dose by LC-MS/MS analysis; assay type: ADME, organism-based, Neoplasm
Outline: (§5)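 Single oral dose of 80 mg/kg given to BALB/c nude mice (n = 6 per group) carrying flank HCT116 xenografts. Blood and tumor were collected at 0, 0.25, 0.5, 1, 2, 4, 8, 12 and 24 h. Blood went into heparinized tubes and was spun at 3000 rpm for 10 min to give plasma. Samples were stored at -80 °C, then drug levels in plasma and tumor were measured by LC-MS/MS.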

[11] = Stability of the compound in human plasma assessed as parent compound remaining at 1 uM measured after 90 mins by LC-MS/MS analysis; assay type: ADME, cell-free; details: read-out: Stability; outline: as §2
[12] = Stability of the compound in human plasma assessed as parent compound remaining at 1 uM measured after 60 mins by LC-MS/MS analysis; assay type: ADME, cell-free; details: read-out: Stability; outline: as §2
[13] = Half life in plasma of human HCT116 cells xenografted BALB/c mouse at 80 mg/kg, po administered as single dose by LC-MS/MS analysis; assay type: ADME, organism-based; outline: as §5
Heat shock protein HSP90 = Heat shock protein HSP90 (Homo sapiens, UniProt P07900+P08238); test: Binding affinity to recombinant […] HSP90 N-terminal domain (9 to 236 residues) (unknown origin) expressed in Escherichia coli BL21 (DE3) by isothermal calorimetric method
Outline: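 ITC: 50 µM Hsp90 in the cell and 300 µM compound in the syringe, both in 20 mM Tris-HCl, 150 mM NaCl, pH 7.4. Nineteen injections at 180 s intervals with stirring at 1000 rpm.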

[14] = Stability of the compound in human plasma assessed as parent compound remaining at 1 uM measured immediately by LC-MS/MS analysis; assay type: ADME, cell-free; details: read-out: Stability; outline: as §2
[15] = AUC (0 to t) in tumor of human HCT116 cells xenografted BALB/c mouse at 80 mg/kg, po administered as single dose by LC-MS/MS analysis; assay type: ADME, organism-based, Neoplasm
Outline: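 Tumour-bearing mice (n = 6 per group) given one oral dose of 80 mg/kg. Blood and tumour collected into heparinized tubes at 0, 0.25, 0.5, 1, 2, 4, 8, 12 and 24 h. Plasma obtained by centrifugation at 3000 rpm for 10 min. Samples stored at -80 °C and quantified by LC-MS/MS.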

Structure (SMILES): Cc1cc(C)c(S(=O)(=O)N(CC(=O)O)c2ccc(Nc3ccnc(N4CCNCC4)n3)cc2)c(C)c1
- CL/F [1]: 3.11 mL/min/kg
- remaining at 0.5 h, 1 µM [2]: 102%
- Activity (HCT-116): Non-Toxic
- remaining at 1.5 h, 1 µM [3]: 105%
- half-life at 10 µM [4]: 2.08 h
- logD [5]: 1.93
- Activity (Glucocorticoid receptor [6]): Non-Toxic
- Activity (Glucocorticoid receptor [7]): Non-Toxic
- microsomal CLint at 10 µM [8]: 8.97 µL/min/mg
- IC50 (L02): > 50 µM
- CL/F [9]: 9.93 mL/min/kg
- half-life [10]: 4.66 h
- remaining at 1.5 h, 1 µM [11]: 103%
- remaining at 1 h, 1 µM [12]: 102%
- half-life [13]: 1.46 h
- Kd (Heat shock protein HSP90): 0.63 µM
- remaining at 0 min, 1 µM [14]: 100%
- AUC(0-t) [15]: 132 µg·h/mL
